Source: ChEMBL document CHEMBL1156701, “Synthesis, potent anti-staphylococcal activity and QSARs of some novel 2-anilinobenzazoles” (2008)
In brackets after ≈: the same amount, converted by molar mass.

Columns and labels:
Staphylococcus aureus [1] = assay: Antibacterial activity against methicillin-resistant Staphylococcus aureus ATCC 43300 after 18 hrs by macro broth dilution assay; type: functional; conditions: for MIC: Staphylococcus aureus, ATCC 43300, 18 h
Summary of the method: (§1)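 Compounds dissolved in 50% DMSO–water at 400 (stock); fourfold dilution with medium and inoculum gives 100 top concentration in first tube (12.5% DMSO, not scored). Inoculum: 4–5 colonies from overnight Tryptic Soy Agar in saline to 0.5 McFarland, diluted 1:100 in MHB (10⁶ CFU/ml); 1 mL added to 1 mL compound dilution in MHB. 35 °C, 18 h; MIC read. Agar diffusion pre-screen first.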

Staphylococcus aureus [2] = assay: Antibacterial activity against Staphylococcus aureus ATCC 25923 after 18 hrs by macro broth dilution assay; type: functional; conditions: for MIC: Staphylococcus aureus, ATCC 25923, 18 h; summary of the method: as §1

Row | SMILES | log(1/C) (Staphylococcus aureus [1]) | MIC (Staphylococcus aureus [1]) [µg/mL] | log(1/C) (Staphylococcus aureus [2]) | MIC (Staphylococcus aureus [2]) [µg/mL]
1 | Nc1ccc2[nH]c(Nc3ccc(Cl)c(Cl)c3)nc2c1 | 3.77 | 50 (≈ 171 µM) | 4.07 | 25 (≈ 85.3 µM)
2 | COC(=O)c1ccc2[nH]c(Nc3ccc(Cl)c(Cl)c3)nc2c1 | 5.64 | 0.78 (≈ 2.32 µM) | 5.34 | 1.56 (≈ 4.64 µM)
3 | Clc1ccc(Nc2nc3cc(Cl)ccc3[nH]2)cc1 | 5.25 | 1.56 (≈ 5.61 µM) | 4.95 | 3.12 (≈ 11.2 µM)
4 | Clc1ccc(Oc2ccccc2Nc2nc3cc(Cl)ccc3[nH]2)cc1 |  | 1.56 (≈ 4.21 µM) | 5.38 | 1.56 (≈ 4.21 µM)
5 | Clc1ccc(Nc2nc3cc(Cl)ccc3[nH]2)c(Cl)c1 |  | 0.39 (≈ 1.25 µM) | 5.9 | 0.39 (≈ 1.25 µM)
6 | Fc1cccc(Nc2nc3cc(Cl)ccc3[nH]2)c1 |  | 6.25 (≈ 23.9 µM) | 4.62 | 6.25 (≈ 23.9 µM)
7 | Clc1ccc(Nc2nc3cc(I)ccc3[nH]2)cc1Cl |  | 0.78 (≈ 1.93 µM) | 5.71 | 0.78 (≈ 1.93 µM)
8 | Clc1ccc(Nc2nc3cc(Cl)c(Cl)cc3[nH]2)cc1 |  | 0.39 (≈ 1.25 µM) | 5.9 | 0.39 (≈ 1.25 µM)
9 | Fc1ccc(Nc2nc3cc(Cl)ccc3[nH]2)cc1Cl |  | 1.56 (≈ 5.27 µM) | 5.28 | 1.56 (≈ 5.27 µM)
10 | FC(F)(F)c1ccc2[nH]c(Nc3ccc(Cl)c(Cl)c3)nc2c1 |  | 0.19 (≈ 0.549 µM) | 6.26 | 0.19 (≈ 0.549 µM)
11 | FC(F)(F)c1cc(Nc2nc3cc(Cl)ccc3[nH]2)ccc1Cl |  | 0.39 (≈ 1.13 µM) | 5.95 | 0.39 (≈ 1.13 µM)
12 | Cc1cc2[nH]c(Nc3ccc(Cl)c(Cl)c3)nc2cc1Cl |  | 0.39 (≈ 1.19 µM) | 5.92 | 0.39 (≈ 1.19 µM)
13 | FC(F)(F)c1ccc(Nc2nc3cc(Cl)ccc3[nH]2)cc1 |  | 0.39 (≈ 1.25 µM) | 5.9 | 0.39 (≈ 1.25 µM)
14 | CC1(C)S[C@@H]2[C@H](NC(=O)[C@H](N)c3ccccc3)C(=O)N2[C@H]1C(=O)OCOC(=O)[C@@H]1N2C(=O)C[C@H]2S(=O)(=O)C1(C)C [SULTAMICILLIN] |  | 25 (≈ 42 µM) |  | 0.78 (≈ 1.31 µM)
15 | Fc1ccc2[nH]c(Nc3ccc(Cl)c(Cl)c3)nc2c1 |  | 1.56 (≈ 5.27 µM) | 5.28 | 1.56 (≈ 5.27 µM)
16 | Fc1cc(F)cc(Nc2nc3cc(Cl)ccc3[nH]2)c1 |  | 1.56 (≈ 5.58 µM) | 5.25 | 1.56 (≈ 5.58 µM)
17 | Fc1ccc(Nc2nc3cc(Cl)ccc3[nH]2)cc1 | 4.32 | 12.5 (≈ 47.8 µM) | 4.92 | 3.12 (≈ 11.9 µM)

Row | SMILES | log(1/C) (Staphylococcus aureus [1]) | MIC (Staphylococcus aureus [1]) [µg/mL] | log(1/C) (Staphylococcus aureus [2]) | MIC (Staphylococcus aureus [2]) [µg/mL]
18 | O=[N+]([O-])c1ccc2[nH]c(Nc3ccc(Cl)c(Cl)c3)nc2c1 | 5.32 | 1.56 (≈ 4.83 µM) | 5.62 | 0.78 (≈ 2.41 µM)
19 | Clc1ccc(Nc2nc3ccccc3[nH]2)cc1Cl | 4.65 | 6.25 (≈ 22.5 µM) | 4.95 | 3.12 (≈ 11.2 µM)
20 | Clc1cc(Cl)cc(Nc2nc3cc(Cl)ccc3[nH]2)c1 |  | 0.39 (≈ 1.25 µM) | 5.9 | 0.39 (≈ 1.25 µM)
21 | FC(F)(F)Oc1ccc(Nc2nc3cc(Cl)ccc3[nH]2)cc1 |  | 0.78 (≈ 2.38 µM) | 5.62 | 0.78 (≈ 2.38 µM)
22 | Clc1ccc2[nH]c(Nc3ccc(Br)cc3)nc2c1 | 5.62 | 0.78 (≈ 2.42 µM) | 5.31 | 1.56 (≈ 4.84 µM)
23 | Clc1ccc(Nc2nc3cc(Br)ccc3[nH]2)cc1Cl | 6.28 | 0.19 (≈ 0.532 µM) | 6.55 | 0.095 (≈ 0.266 µM)
24 | [N-]=[N+]=Nc1ccc(Nc2nc3cc(Cl)ccc3[nH]2)cc1 | 4.66 | 6.25 (≈ 22 µM) | 4.96 | 3.12 (≈ 11 µM)
25 | Fc1ccc(Nc2nc3cc(Cl)ccc3[nH]2)c(F)c1 | 4.65 | 6.25 (≈ 22.3 µM) | 4.35 | 12.5 (≈ 44.7 µM)
26 | FC(F)(F)c1ccc(Cl)c(Nc2nc3cc(Cl)ccc3[nH]2)c1 |  | 0.78 (≈ 2.25 µM) | 5.65 | 0.78 (≈ 2.25 µM)
27 | O=[N+]([O-])c1ccc2[nH]c(Nc3ccc(Cl)cc3)nc2c1 |  | 1.56 (≈ 5.4 µM) | 5.27 | 1.56 (≈ 5.4 µM)
28 | CC1(C)S[C@@H]2[C@H](NC(=O)[C@H](N)c3ccccc3)C(=O)N2[C@H]1C(=O)O [AMPICILLIN] |  | 25 (≈ 71.5 µM) |  | 0.78 (≈ 2.23 µM)
29 | COc1ccc(Nc2nc3cc(Cl)ccc3[nH]2)cc1 |  | 50 (≈ 183 µM) | 3.74 | 50 (≈ 183 µM)
30 | Clc1ccc(Nc2nc3cc(Cl)c(Cl)cc3[nH]2)cc1Cl |  | 0.39 (≈ 1.12 µM) | 5.95 | 0.39 (≈ 1.12 µM)
31 | FC(F)(F)c1cccc(Nc2nc3cc(Cl)ccc3[nH]2)c1 | 5.3 | 1.56 (≈ 5 µM) | 5.9 | 0.39 (≈ 1.25 µM)
32 | Clc1ccc2[nH]c(Nc3ccc(Cl)c(Cl)c3)nc2c1 |  | 0.39 (≈ 1.25 µM) | 5.9 | 0.39 (≈ 1.25 µM)
33 | N#Cc1ccc2[nH]c(Nc3ccc(Cl)c(Cl)c3)nc2c1 |  | 1.56 (≈ 5.15 µM) | 5.28 | 1.56 (≈ 5.15 µM)
